These results are taken from ChEMBL document CHEMBL1123960, “Thyroid hormone analogues. Synthesis of 3'-substituted 3,5-diiodo-L-thyronines and quantitative structure-activity studies of in vitro and in vivo thyromimetic activities in rat liver and heart” (J Med Chem, 1988).

Data set [1] addresses T1, Thyroid hormone receptor beta (Rattus norvegicus) (UniProt P18113).
T1 sequence (whole entry): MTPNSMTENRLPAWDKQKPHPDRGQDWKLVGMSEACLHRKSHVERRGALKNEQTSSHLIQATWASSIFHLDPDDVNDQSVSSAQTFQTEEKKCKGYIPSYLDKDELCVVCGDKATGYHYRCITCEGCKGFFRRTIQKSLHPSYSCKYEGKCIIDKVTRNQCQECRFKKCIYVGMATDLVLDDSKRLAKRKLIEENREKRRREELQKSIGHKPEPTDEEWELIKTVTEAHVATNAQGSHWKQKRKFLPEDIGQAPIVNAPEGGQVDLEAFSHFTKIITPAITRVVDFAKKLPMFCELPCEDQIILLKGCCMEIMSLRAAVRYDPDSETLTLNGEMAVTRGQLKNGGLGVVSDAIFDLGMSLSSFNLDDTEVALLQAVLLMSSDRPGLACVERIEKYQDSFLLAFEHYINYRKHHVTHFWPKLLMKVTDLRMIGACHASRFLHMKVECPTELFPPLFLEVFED
Put plainly: Thyromimetic activity (induction of GPDH) in rat heart expressed as percentage of ratio of the ED50 for T3; I= Inactive. The format is functional, tissue-based. A digest of the protocol: (§1)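 Hypothyroid rats received a single intramuscular injection in 0.15 M NaCl/0.01 M NaOH vehicle (1 mL/kg), up to 50 mg/kg. Mitochondrial GPDH activity was measured in the organ 48 h later. Dose-response curves were fitted to a hyperbola by nonlinear fitting to give ED50, and rel ED50 = (ED50 T3 / ED50 compound) × 100. Where the maximum was below T3's, the percent of maximal response at 50 mg/kg was calculated.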

Data set [2] is described as follows: pKa for compound was evaluated. The format is physicochemical.
Data set [3] addresses T1, Thyroid hormone receptor beta (Rattus norvegicus). Nature of the data set: Thyromimetic activity (induction of GPDH) in rat liver expressed as percentage of ratio of the ED50 for T3; F= Full agonist. The format is functional. The settings on record: filed as agonist. In a few lines:
as §1

The test system of data set [4] is Rattus norvegicus. Nature of the data set: Relative in vivo thyromimetic potency (GPDH induction) in rat heart, expressed as percent ratio of ED50 for T3 to that of compound; F= Full agonist. The settings on record: filed as agonist.
Data set [5] addresses T1, Thyroid hormone receptor beta (Rattus norvegicus). Put plainly: Thyromimetic activity (induction of GPDH) in rat heart expressed as percentage of ratio of the ED50 for T3; F= Full agonist. The format is functional, tissue-based. The settings on record: filed as agonist. A digest of the protocol:
as §1

Data set [6] is filed under the species Rattus norvegicus. Put plainly: Thyromimetic activity (induction of GPDH) in rat heart expressed as percentage of ratio of the ED50 for T3 to that of the test compound; LM= Low maximum response. The format is functional, organism-based. The settings on record: filed as partial agonist. A digest of the protocol:
as §1

The species entered for data set [7] is Rattus norvegicus. Put plainly: Thyromimetic activity (induction of GPDH) in rat liver expressed as percentage of ratio of the ED50 for T3 to that of the test compound; Full agonist. It counts as functional, organism-based. The settings on record: filed as agonist. In a few lines:
as §1

The species named for data set [8] is Rattus norvegicus. Nature of the data set: Thyromimetic activity (induction of GPDH) in rat heart expressed as percentage of ratio of the ED50 for T3 to that of the test compound; Full agonist. The format is functional, organism-based. The settings on record: filed as agonist. A digest of the protocol: as §1
The species entered for data set [9] is Rattus norvegicus. Nature of the data set: Thyromimetic activity (induction of GPDH) in rat liver expressed as percentage of ratio of the ED50 for T3 to that of the test compound; I= Inactive. It counts as functional, organism-based. In a few lines:
as §1

Structures are written as SMILES. Active and inactive are the calls of the source. The calls are words filed in the database; no cut-off is given here.

Turning to `CCC(=O)NCCc1cc(Oc2c(I)cc(CC(N)C(=O)O)cc2I)ccc1O` (stereo unspecified), in data set [1], the “Relative ED50” value was “inactive”. As for `CC(C)(C)c1cc(Oc2c(I)cc(CC(N)C(=O)O)cc2I)ccc1O` (stereo unspecified), in data set [2], the pKa was found to be 10.6. Same read-out and setting: as for `NC(Cc1cc(I)c(Oc2ccc(O)c(Cc3ccccc3)c2)c(I)c1)C(=O)O` (stereo unspecified), the figure is 10.1. As to `NC(Cc1cc(I)c(Oc2ccc(O)c(F)c2)c(I)c1)C(=O)O` (stereo unspecified), the “Relative ED50” value (in data set [3]; in the data set with Rattus norvegicus [4]) was “Agonist” each time. Besides, in data set [2], the pKa is 8.73.

Consider `CCCCc1cc(Oc2c(I)cc(CC(N)C(=O)O)cc2I)ccc1O` (stereo unspecified), for which, in data set [5], the “Relative ED50” value was “Agonist”. In data set [2], `NC(Cc1cc(I)c(Oc2ccc(O)c(Cl)c2)c(I)c1)C(=O)O` (stereo unspecified) had a pKa of 8.56.

In [2], `NC(Cc1cc(I)c(Oc2ccc(O)c(-c3ccccc3)c2)c(I)c1)C(=O)O` (stereo unspecified) returned a pKa of 10. Turning to `NC(Cc1cc(I)c(Oc2ccc(O)c(CC3CCCCC3)c2)c(I)c1)C(=O)O` (stereo unspecified), the “Relative ED50” value in data set [3] and in data set [5] was “Agonist” in each case. `CCC(C)c1cc(Oc2c(I)cc(CC(N)C(=O)O)cc2I)ccc1O` (stereo unspecified): the “Relative ED50” value in data set [3] and in data set [5] was “Agonist” throughout. `N[C@@H](Cc1cc(I)c(Oc2ccc(O)cc2)c(I)c1)C(=O)O` displayed a pKa in data set [2] of 9.99. `COCc1cc(Oc2c(I)cc(CC(N)C(=O)O)cc2I)ccc1O` (stereo unspecified) gave a pKa in [2] of 9.85. Moreover, the “Relative ED50” value in [5] is “Agonist”.

For the molecule `CC(C)Cc1cc(Oc2c(I)cc(CC(N)C(=O)O)cc2I)ccc1O` (stereo unspecified), the “Relative ED50” value in data set [3] and in data set [5] was “Agonist” each time. Consider `COCCCCc1cc(Oc2c(I)cc(CC(N)C(=O)O)cc2I)ccc1O` (stereo unspecified), for which the “Relative ED50” value in data set [5] was “Agonist”. The molecule `Cc1cc(Oc2c(I)cc(CC(N)C(=O)O)cc2I)ccc1O` (stereo unspecified) had a pKa in [2] of 10.3. With `C=CCc1cc(Oc2c(I)cc(CC(N)C(=O)O)cc2I)ccc1O` (stereo unspecified), the pKa in data set [2] was found to be 10.3. With `NCCc1cc(Oc2c(I)cc(CC(N)C(=O)O)cc2I)ccc1O` (stereo unspecified), the “Relative ED50” value in data set [1] was “inactive”. Turning to `CCCCOCc1cc(Oc2c(I)cc(CC(N)C(=O)O)cc2I)ccc1O` (stereo unspecified), the “Relative ED50” value in data set [3] and in data set [5] was “Agonist” in each case. Take `CCOCCCc1cc(Oc2c(I)cc(CC(N)C(=O)O)cc2I)ccc1O` (stereo unspecified): in data set [3], the “Relative ED50” value was “Agonist”. On the same count and under the same terms, for `NC(Cc1cc(I)c(Oc2ccc(O)c(C3CCCCC3)c2)c(I)c1)C(=O)O` (stereo unspecified) the value was “Agonist”. On the same count and under the same terms, as for `CCCCSCc1cc(Oc2c(I)cc(CC(N)C(=O)O)cc2I)ccc1O` (stereo unspecified), the entry is “Agonist”.

`CC(C)c1cc(Oc2c(I)cc(CC(N)C(=O)O)cc2I)ccc1O` (stereo unspecified) returned a pKa in data set [2] of 10.5.

`NC(Cc1cc(I)c(Oc2ccc(O)c(CCCCO)c2)c(I)c1)C(=O)O` (stereo unspecified): in the data set listed under Rattus norvegicus [6], the “Relative ED50” value is “Partial agonist”. In the case of `CC(=O)NCCCc1cc(Oc2c(I)cc(CC(N)C(=O)O)cc2I)ccc1O` (stereo unspecified), in [1], the “Relative ED50” value is “inactive”. The molecule `NC(Cc1cc(I)c(Oc2ccc(O)c(O)c2)c(I)c1)C(=O)O` (stereo unspecified) returned a pKa in data set [2] of 9.34.

With `CCC(=O)c1cc(Oc2c(I)cc(CC(N)C(=O)O)cc2I)ccc1O` (stereo unspecified), the “Relative ED50” value in the data set filed under Rattus norvegicus [7] was “Agonist”. As for `NC(Cc1cc(I)c(Oc2ccc(O)c(C=O)c2)c(I)c1)C(=O)O` (stereo unspecified), the “Relative ED50” value in the data set listed under Rattus norvegicus [8] was “Agonist”. Further, the pKa in data set [2] turned out to be 8.37. Take `NC(Cc1cc(I)c(Oc2ccc(O)c(C(=O)O)c2)c(I)c1)C(=O)O` (stereo unspecified): the “Relative ED50” value (in the data set filed under Rattus norvegicus [9]; in data set [1]) was “inactive” throughout. In the case of `NC(Cc1cc(I)c(Oc2ccc(O)c([N+](=O)[O-])c2)c(I)c1)C(=O)O` (stereo unspecified), the pKa in [2] was determined as 7.23. For the same molecule, the “Relative ED50” value in data set [5] is “Agonist”.

Consider `NC(Cc1cc(I)c(Oc2ccc(O)c(Br)c2)c(I)c1)C(=O)O` (stereo unspecified), for which the pKa in data set [2] was determined as 8.45. The same measure, in the same setting: for `NC(Cc1cc(I)c(Oc2ccc(O)c(CO)c2)c(I)c1)C(=O)O` (stereo unspecified) the value was 9.92; for `CC(=O)c1cc(Oc2c(I)cc(CC(N)C(=O)O)cc2I)ccc1O` (stereo unspecified), 10.1. For the molecule `CCCC(=O)NCc1cc(Oc2c(I)cc(CC(N)C(=O)O)cc2I)ccc1O` (stereo unspecified), the “Relative ED50” value (in the data set filed under Rattus norvegicus [9]; in data set [1]) was “inactive” each time. `NCc1cc(Oc2c(I)cc(CC(N)C(=O)O)cc2I)ccc1O` (stereo unspecified): the “Relative ED50” value (in the data set listed under Rattus norvegicus [9]; in data set [1]) was “inactive” throughout. Regarding `N[C@@H](Cc1cc(I)c(Oc2ccc(O)c(I)c2)c(I)c1)C(=O)O` [LIOTHYRONINE], the pKa in data set [2] is 8.51.

By pKa is commonly meant the negative logarithm of the acid dissociation constant.
